Converted amounts (≈) assume the structure as drawn.
Key:
Schaalia meyeri [1] = assay: Antimicrobial activity against Actinomyces meyeri assessed as percent susceptible isolates after 48 hrs by agar dilution method; format: functional
Prevotella buccae [2] = assay: Antimicrobial activity against Prevotella buccae assessed as percent resistant isolates after 48 hrs by agar dilution method; format: functional, Segatella buccae
Outline: (§1)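 CLSI agar dilution on recent Korean clinical anaerobe isolates. Inoculum 10^5 CFU per spot by replicator. Plates incubated in an anaerobic chamber at 37°C for 48 h. For piperacillin plus tazobactam, tazobactam was held constant at 4 μg/ml. Resistance and susceptibility rates derived from MICs.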

Finegoldia magna [3] = assay: Antimicrobial activity against Finegoldia magna assessed as percent resistant isolates after 48 hrs by agar dilution method; format: functional; outline: as §1
Parvimonas micra [4] = assay: Antimicrobial activity against Peptostreptococcus micros after 48 hrs by agar dilution method; format: functional
Outline: (§2)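 CLSI agar dilution (M11-A7); inoculum 10^5 CFU applied by replicator; plates incubated anaerobically 48 h at 37°C. For piperacillin-tazobactam, tazobactam held constant at 4 μg/ml.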

Bacteroides ovatus [5] = assay: Antimicrobial activity against Bacteroides ovatus assessed as percent resistant isolates after 48 hrs by agar dilution method; format: functional; outline: as §1
Phocaeicola vulgatus [6] = assay: Antimicrobial activity against Bacteroides vulgatus assessed as percent susceptible isolates after 48 hrs by agar dilution method; format: functional
[7] = tested on: Peptoniphilus asaccharolyticus; assay: Antimicrobial activity against Peptoniphilus asaccharolyticus assessed as percent resistant isolates after 48 hrs by agar dilution method; format: functional; outline: as §1
Prevotella bivia [8] = assay: Antimicrobial activity against Prevotella bivia assessed as percent susceptible isolates after 48 hrs by agar dilution method; format: functional; outline: as §2
Fusobacterium nucleatum = assay: Antimicrobial activity against Fusobacterium nucleatum after 48 hrs by agar dilution method; format: functional; outline: as §2
Prevotella buccae [9] = assay: Antimicrobial activity against Prevotella buccae after 48 hrs by agar dilution method; format: functional; settings: Segatella buccae; outline: as §2
Actinomyces naeslundii [10] = assay: Antimicrobial activity against Actinomyces naeslundii assessed as percent susceptible isolates after 48 hrs by agar dilution method; format: functional
[11] = tested on: Parabacteroides distasonis; assay: Antimicrobial activity against Bacteroides distasonis assessed as percent susceptible isolates after 48 hrs by agar dilution method; format: functional
Hoylesella oralis = assay: Antimicrobial activity against Prevotella oralis assessed as percent susceptible isolates after 48 hrs by agar dilution method; format: functional
Outline: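 CLSI agar dilution MIC testing of clinical isolates. 10^5 CFU spotted by replicator, plates incubated 48 h at 37°C in an anaerobic chamber. Susceptibility rates derived from the MICs.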

Schaalia meyeri [12] = assay: Antimicrobial activity against Actinomyces meyeri assessed as percent resistant isolates after 48 hrs by agar dilution method; format: functional; outline: as §1
Prevotella intermedia [13] = assay: Antimicrobial activity against Prevotella intermedia assessed as percent susceptible isolates after 48 hrs by agar dilution method; format: functional; outline: as §2
[14] = tested on: Bacteroides thetaiotaomicron; assay: Antimicrobial activity against Bacteroides thetaiotaomicron assessed as percent susceptible isolates after 48 hrs by agar dilution method; format: functional
Finegoldia magna [15] = assay: Antimicrobial activity against Finegoldia magna assessed as percent susceptible isolates after 48 hrs by agar dilution method; format: functional; outline: as §2
[16] = tested on: Porphyromonas asaccharolytica; assay: Antimicrobial activity against Porphyromonas asaccharolytica after 48 hrs by agar dilution method; format: functional; outline: as §2
Parvimonas micra [17] = assay: Antimicrobial activity against Peptostreptococcus micros assessed as percent susceptible isolates after 48 hrs by agar dilution method; format: functional; outline: as §1
Bacteroides caccae [18] = assay: Antimicrobial activity against Bacteroides caccae assessed as percent susceptible isolates after 48 hrs by agar dilution method; format: functional
[19] = tested on: Parabacteroides distasonis; assay: Antimicrobial activity against Bacteroides distasonis assessed as percent resistant isolates after 48 hrs by agar dilution method; format: functional; outline: as §1
Phocaeicola vulgatus [20] = assay: Antimicrobial activity against Bacteroides vulgatus assessed as percent resistant isolates after 48 hrs by agar dilution method; format: functional; outline: as §1
Schaalia meyeri [21] = assay: Antimicrobial activity against Actinomyces meyeri after 48 hrs by agar dilution method; format: functional
Outline: (§3)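 MICs on clinical anaerobe isolates by the CLSI agar dilution method. Inoculum of 10^5 CFU applied with a Steers replicator. Plates incubated 48 h at 37°C in an anaerobic chamber.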

Schaalia odontolytica [22] = assay: Antimicrobial activity against Actinomyces odontolyticus assessed as percent resistant isolates after 48 hrs by agar dilution method; format: functional; outline: as §1
Finegoldia magna [23] = assay: Antimicrobial activity against Finegoldia magna after 48 hrs by agar dilution method; format: functional; outline: as §2
[24] = tested on: Bacteroides thetaiotaomicron; assay: Antimicrobial activity against Bacteroides thetaiotaomicron after 48 hrs by agar dilution method; format: functional; outline: as §3
Bacteroides caccae [25] = assay: Antimicrobial activity against Bacteroides caccae after 48 hrs by agar dilution method; format: functional; outline: as §3
Actinomyces naeslundii [26] = assay: Antimicrobial activity against Actinomyces naeslundii assessed as percent resistant isolates after 48 hrs by agar dilution method; format: functional; outline: as §1
Fusobacterium necrogenes = assay: Antimicrobial activity against Fusobacterium necrogenes after 48 hrs by agar dilution method; format: functional; outline: as §2
Eubacterium sp. [27] = assay: Antimicrobial activity against Eubacterium sp. after 48 hrs by agar dilution method; format: functional; outline: as §2
Bacteroides fragilis = assay: Antimicrobial activity against Bacteroides fragilis assessed as percent resistant isolates after 48 hrs by agar dilution method; format: functional; outline: as §1
Bacteroides ovatus [28] = assay: Antimicrobial activity against Bacteroides ovatus after 48 hrs by agar dilution method; format: functional; outline: as §3
Actinomyces israelii [29] = assay: Antimicrobial activity against Actinomyces israelii after 48 hrs by agar dilution method; format: functional; outline: as §3
Fusobacterium varium = assay: Antimicrobial activity against Fusobacterium varium after 48 hrs by agar dilution method; format: functional; outline: as §2
Eggerthella lenta [30] = assay: Antimicrobial activity against Eubacterium lentum assessed as percent susceptible isolates after 48 hrs by agar dilution method; format: functional; outline: as §2
Bifidobacterium sp. [31] = assay: Antimicrobial activity against Bifidobacterium sp. assessed as percent susceptible isolates after 48 hrs by agar dilution method; format: functional; outline: as §2
Prevotella bivia [32] = assay: Antimicrobial activity against Prevotella bivia assessed as percent resistant isolates after 48 hrs by agar dilution method; format: functional; outline: as §1
Clostridium perfringens = assay: Antimicrobial activity against Clostridium perfringens assessed as percent susceptible isolates after 48 hrs by agar dilution method; format: functional
Schaalia odontolytica [33] = assay: Antimicrobial activity against Actinomyces odontolyticus after 48 hrs by agar dilution method; format: functional; outline: as §3
Clostridioides difficile = assay: Antimicrobial activity against Clostridium difficile assessed as percent susceptible isolates after 48 hrs by agar dilution method; format: functional
Actinomyces israelii [34] = assay: Antimicrobial activity against Actinomyces israelii assessed as percent susceptible isolates after 48 hrs by agar dilution method; format: functional
[35] = tested on: Peptoniphilus asaccharolyticus; assay: Antimicrobial activity against Peptoniphilus asaccharolyticus after 48 hrs by agar dilution method; format: functional; outline: as §2
Bifidobacterium sp. [36] = assay: Antimicrobial activity against Bifidobacterium sp. assessed as percent resistant isolates after 48 hrs by agar dilution method; format: functional; outline: as §1
[37] = tested on: Bacteroides thetaiotaomicron; assay: Antimicrobial activity against Bacteroides thetaiotaomicron assessed as percent resistant isolates after 48 hrs by agar dilution method; format: functional; outline: as §1
Eggerthella lenta [38] = assay: Antimicrobial activity against Eubacterium lentum assessed as percent resistant isolates after 48 hrs by agar dilution method; format: functional; outline: as §1
Anaerococcus prevotii = assay: Antimicrobial activity against Anaerococcus prevotii assessed as percent susceptible isolates after 48 hrs by agar dilution method; format: functional
Eubacterium sp. [39] = assay: Antimicrobial activity against Eubacterium sp. assessed as percent resistant isolates after 48 hrs by agar dilution method; format: functional; outline: as §1
Prevotella intermedia [40] = assay: Antimicrobial activity against Prevotella intermedia after 48 hrs by agar dilution method; format: functional; outline: as §2

## CO[C@@]1(NC(=O)Cc2cccs2)C(=O)N2C(C(=O)O)=C(COC(N)=O)CS[C@@H]21 [CEFOXITIN]
Schaalia meyeri [1]
  Activity: 92%
Prevotella buccae [2]
  Activity: 0%
Finegoldia magna [3]
  Activity: 0%
Parvimonas micra [4]
  MIC50: 1 µg/mL (≈ 2.34 µM)
  MIC90: 16 µg/mL (≈ 37.4 µM)
Bacteroides ovatus [5]
  Activity: 7%
Phocaeicola vulgatus [6]
  Activity: 25%
[7]
  Activity: 0%
Prevotella bivia [8]
  Activity: 89%
Fusobacterium nucleatum
  MIC: 0.06 µg/mL (≈ 0.14 µM)
Prevotella buccae [9]
  MIC50: 1 µg/mL (≈ 2.34 µM)
  MIC90: 32 µg/mL (≈ 74.9 µM)
Actinomyces naeslundii [10]
  Activity: 92%
[11]
  Activity: 25%
Hoylesella oralis
  Activity: 89%
Schaalia meyeri [12]
  Activity: 0%
Prevotella intermedia [13]
  Activity: 100%
[14]
  Activity: 25%
Finegoldia magna [15]
  Activity: 100%
[16]
  MIC: 0.06 µg/mL (≈ 0.14 µM)
Parvimonas micra [17]
  Activity: 0%
Bacteroides caccae [18]
  Activity: 25%
[19]
  Activity: 7%
Phocaeicola vulgatus [20]
  Activity: 7%
Schaalia meyeri [21]
  MIC50: 2 µg/mL (≈ 4.68 µM)
  MIC90: 16 µg/mL (≈ 37.4 µM)
Schaalia odontolytica [22]
  Activity: 0%
Finegoldia magna [23]
  MIC50: 0.5 µg/mL (≈ 1.17 µM)
  MIC90: 1 µg/mL (≈ 2.34 µM)
[24]
  MIC50: 32 µg/mL (≈ 74.9 µM)
  MIC90: 32 µg/mL (≈ 74.9 µM)
Bacteroides caccae [25]
  MIC50: 32 µg/mL (≈ 74.9 µM)
  MIC90: 32 µg/mL (≈ 74.9 µM)
Actinomyces naeslundii [26]
  Activity: 0%
Fusobacterium necrogenes
  MIC: 0.06 µg/mL (≈ 0.14 µM)
Eubacterium sp. [27]
  MIC50: 2 µg/mL (≈ 4.68 µM)
  MIC90: 16 µg/mL (≈ 37.4 µM)
Bacteroides fragilis
  Activity: 5%
Bacteroides ovatus [28]
  MIC50: 32 µg/mL (≈ 74.9 µM)
  MIC90: 32 µg/mL (≈ 74.9 µM)
Actinomyces israelii [29]
  MIC50: 2 µg/mL (≈ 4.68 µM)
  MIC90: 16 µg/mL (≈ 37.4 µM)
Fusobacterium varium
  MIC: 0.06 µg/mL (≈ 0.14 µM)
Eggerthella lenta [30]
  Activity: 92%
Bifidobacterium sp. [31]
  Activity: 92%
Prevotella bivia [32]
  Activity: 0%
Clostridium perfringens
  Activity: 100%
Schaalia odontolytica [33]
  MIC50: 2 µg/mL (≈ 4.68 µM)
  MIC90: 16 µg/mL (≈ 37.4 µM)
Clostridioides difficile
  Activity: 0%
Actinomyces israelii [34]
  Activity: 92%
[35]
  MIC50: ≤ 0.06 µg/mL
  MIC90: 0.5 µg/mL (≈ 1.17 µM)
Bifidobacterium sp. [36]
  Activity: 0%
[37]
  Activity: 7%
Eggerthella lenta [38]
  Activity: 0%
Anaerococcus prevotii
  Activity: 100%
Eubacterium sp. [39]
  Activity: 0%
Prevotella intermedia [40]
  MIC50: 2 µg/mL (≈ 4.68 µM)
  MIC90: 4 µg/mL (≈ 9.36 µM)

Source: ChEMBL document CHEMBL1671716, “Antimicrobial susceptibility patterns for recent clinical isolates of anaerobic bacteria in South Korea” (2010)
